Reference: ChEMBL document CHEMBL1124914, “Novel inhibitors of human renin. Cyclic peptides based on the tetrapeptide sequence Glu-D-Phe-Lys-D-Trp” (J Med Chem, 1990)
The source made the active and inactive calls. No cut-off for these calls is given here.

Columns and labels:
Renin = molecular target: T1, Renin (Homo sapiens, UniProt P00797); test: Inhibitory activity against human renin
T1 sequence (P00797 whole entry): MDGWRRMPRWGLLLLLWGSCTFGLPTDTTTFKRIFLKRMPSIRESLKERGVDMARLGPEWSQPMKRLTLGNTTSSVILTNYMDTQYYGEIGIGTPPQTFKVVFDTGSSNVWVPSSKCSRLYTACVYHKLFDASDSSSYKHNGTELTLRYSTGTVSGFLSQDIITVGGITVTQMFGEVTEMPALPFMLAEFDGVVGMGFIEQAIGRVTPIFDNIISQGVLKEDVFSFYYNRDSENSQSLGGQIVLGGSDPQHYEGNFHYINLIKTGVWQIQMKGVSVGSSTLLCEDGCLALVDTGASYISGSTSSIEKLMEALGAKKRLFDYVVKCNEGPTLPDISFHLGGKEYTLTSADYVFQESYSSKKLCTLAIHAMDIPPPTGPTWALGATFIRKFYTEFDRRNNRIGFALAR
How it was run: (§1)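 Partially purified human renal renin with human angiotensinogen partially purified from volunteer plasma (ammonium sulfate fractionation, DEAE-Sephacel). Final mix: 50 mM phosphate pH 7.0, 3 mM EDTA, 3 mM 8-hydroxyquinoline, 0.5 mM PMSF, 0.1% azide, 0.1% BSA, 1% DMSO. Incubation 120 min at 30 °C, stopped on ice. Angiotensin I measured by radioimmunoassay; percent inhibition of vehicle control rate.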

Renin (Homo sapiens) [1] = molecular target: T2, Renin (Homo sapiens) (UniProt P00797); test: Tested for inhibition against human renin at a concentration of 100 uM
T2 sequence (whole entry): T1 sequence (P00797 whole entry)
How it was run: as §1, with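 “DMSO. […]” for “DMSO.”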

Renin (Sus scrofa) = test: Inhibitory activity against porcine renin
Renin (Homo sapiens) [2] = molecular target: T2, Renin (Homo sapiens); test: Ratio of inhibitory activity of porcine renin to that of human renin; details: Sus scrofa
Renin (Homo sapiens) [3] = molecular target: T2, Renin (Homo sapiens); test: Tested for inhibition against human renin at a concentration of 100 uM; Inactive
How it was run: as §1, with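 “DMSO. […]” for “DMSO.”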

Renin (Homo sapiens) [4] = molecular target: T2, Renin (Homo sapiens); test: Tested for inhibition against human renin at a concentration of 1 uM
How it was run: as §1, with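 “DMSO. […]” for “DMSO.”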

Renin (Homo sapiens) [5] = molecular target: T2, Renin (Homo sapiens); test: Tested for inhibition against human renin at a concentration of 10 uM
How it was run: as §1, with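 “DMSO. […]” for “DMSO.”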

IC50 (Renin) [nM]	inhibition (Renin (Homo sapiens) [1]) [%]	SMILES	also measured
1700	–	CC(C)(C)CNC(=O)C(Cc1c[nH]c2ccccc12)NC(=O)[C@H](CCCCN)N1C(=O)CC[C@@H](NC(=O)OCc2ccccc2)C(=O)N[C@H](Cc2ccccc2)C1=O (stereo in doubt)	–
–	56	CC(=O)NCSC[C@@H]1NC(=O)[C@@H](CC(C)C)NC(=O)C(Cc2c[nH]c3ccccc23)NC(=O)[C@@H](CSCNC(C)=O)NC(=O)[C@H](Cc2ccccc2)NC1=O (stereo in doubt)	–
430	–	CC(C)CCNC(=O)C(Cc1c[nH]c2ccccc12)NC(=O)[C@H](CCCCN)N1C(=O)CC[C@@H](NC(=O)COc2ccccc2)C(=O)N[C@H](Cc2ccccc2)C1=O (stereo in doubt)	IC50 (Renin (Sus scrofa)): 8200 nM; Ratio (Renin (Homo sapiens) [2]): 19.2
810	–	CC[C@@H](C)[C@H](NC(=O)C(Cc1c[nH]c2ccccc12)NC(=O)[C@H](CCCCN)N1C(=O)CC[C@@H](NC(=O)OCc2ccccc2)C(=O)N[C@H](Cc2ccccc2)C1=O)C(=O)NC (stereo in doubt)	–
–	32	COC(=O)[C@H](CC(C)C)NC(=O)C(Cc1c[nH]c2ccccc12)NC(=O)[C@@H](CCCCN)N1C(=O)C[C@H](NC(=O)OCc2ccccc2)C(=O)N[C@H](Cc2ccccc2)C1=O (stereo in doubt)	–
–	53	COC(=O)[C@H](CC(C)C)NC(=O)C(Cc1c[nH]c2ccccc12)NC(=O)[C@H](CCCCN)N1C(=O)CSC[C@@H](NC(=O)OCc2ccccc2)C(=O)N[C@H](Cc2ccccc2)C1=O (stereo in doubt)	–
–	67	COC(=O)[C@@H](NC(=O)C(Cc1c[nH]c2ccccc12)NC(=O)[C@H](CCCCN)N1C(=O)CC[C@@H](NC(=O)OCc2ccccc2)C(=O)N[C@H](Cc2ccccc2)C1=O)C1CCCCC1 (stereo in doubt)	–
–	–	COC(=O)[C@H](CC(C)C)NC(=O)C(Cc1c[nH]c2ccccc12)NC(=O)[C@@H](CCCN)N1C(=O)C[C@H](NC(=O)OCc2ccccc2)C(=O)N[C@H](Cc2ccccc2)C1=O (stereo in doubt)	inhibition (Renin (Homo sapiens) [3]): inactive
340	–	CNC(=O)[C@H](CC(C)C)NC(=O)C(Cc1c[nH]c2ccccc12)NC(=O)[C@H](CCCCN)N1C(=O)CC[C@@H](NC(=O)OCc2ccccc2)C(=O)N[C@H](Cc2ccccc2)C1=O (stereo in doubt)	–
–	42	COC(=O)[C@H](CC(C)C)NC(=O)C(Cc1c[nH]c2ccccc12)NC(=O)[C@H](CCCN)N1C(=O)CC[C@H](NC(=O)OCc2ccccc2)C(=O)N[C@@H](Cc2ccccc2)C1=O (stereo in doubt)	–
–	79	CC(C)(C)OC(=O)N[C@@H]1CCC(=O)N([C@@H](CCCCN)C(=O)NCCc2c[nH]c3ccccc23)C(=O)[C@@H](Cc2ccccc2)NC1=O	–
63	–	CC(C)CCNC(=O)C(Cc1c[nH]c2ccccc12)NC(=O)[C@H](CCCCN)N1C(=O)CC[C@@H](NCC(C)(C)C)C(=O)N[C@H](Cc2ccccc2)C1=O (stereo in doubt)	IC50 (Renin (Sus scrofa)): 7100 nM; Ratio (Renin (Homo sapiens) [2]): 113
–	–	CC(C)C[C@H]1NC(=O)C(Cc2c[nH]c3ccccc23)NC(=O)[C@@H](CCCCN)N(C(=O)[C@H](Cc2ccccc2)NC(=O)OCc2ccccc2)C1=O (stereo in doubt)	inhibition (Renin (Homo sapiens) [3]): inactive
710	–	CC(C)CCNC(=O)C(Cc1c[nH]c2ccccc12)NC(=O)[C@H](CCCCN)N1C(=O)CC[C@@H](N)C(=O)N[C@H](Cc2ccccc2)C1=O (stereo in doubt)	IC50 (Renin (Sus scrofa)): 46000 nM; Ratio (Renin (Homo sapiens) [2]): 64.7
850	–	CCNC(=O)[C@H](CC(C)C)NC(=O)C(Cc1c[nH]c2ccccc12)NC(=O)[C@H](CCCCN)N1C(=O)CC[C@@H](NC(=O)OCc2ccccc2)C(=O)N[C@H](Cc2ccccc2)C1=O (stereo in doubt)	–
–	22	COC(=O)[C@H](CCSC)NC(=O)[C@H](CC(C)C)NC(=O)C(Cc1c[nH]c2ccccc12)NC(=O)[C@H](CS)NC(=O)[C@H](Cc1ccccc1)NC(=O)[C@H](CS)NC(=O)OC(C)(C)C (stereo in doubt)	–
–	69.2	COC(=O)C(Cc1c[nH]c2ccccc12)NC(=O)[C@H](CCCCN)N1C(=O)CC[C@@H](NC(=O)OCc2ccccc2)C(=O)N[C@H](Cc2ccccc2)C1=O (stereo in doubt)	–

IC50 (Renin) [nM]	inhibition (Renin (Homo sapiens) [1]) [%]	SMILES	also measured
–	41	CCC(Cc1c[nH]c2ccccc12)NC(=O)[C@H](CCCCN)N1C(=O)CC[C@@H](NC(=O)OC(C)(C)C)C(=O)N[C@H](Cc2ccccc2)C1=O (some centres not stated)	–
–	–	CC(=O)NCSC[C@H]1NC(=O)[C@H](Cc2ccccc2)NC(=O)CNC(=O)[C@@H](CC(C)C)NC(=O)C(Cc2c[nH]c3ccccc23)NC1=O (stereo in doubt)	inhibition (Renin (Homo sapiens) [3]): inactive
–	38	CC(=O)NCSC[C@H]1NC(=O)[C@H](Cc2ccccc2)NC(=O)[C@@H]2CCCN2C(=O)[C@@H](CC(C)C)NC(=O)C(Cc2c[nH]c3ccccc23)NC1=O (stereo in doubt)	–
1900	–	CC(C)CCNC(=O)C(Cc1c[nH]c2ccccc12)NC(=O)[C@H](CCCCN)N1C(=O)CC[C@@H](NCc2c[nH]c3ccccc23)C(=O)N[C@H](Cc2ccccc2)C1=O (stereo in doubt)	–
–	93	CC(C)CCNC(=O)C(Cc1c[nH]c2ccccc12)NC(=O)[C@H](CCCCN)N1C(=O)CC[C@@H](NC(C)C)C(=O)N[C@H](Cc2ccccc2)C1=O (stereo in doubt)	inhibition (Renin (Homo sapiens) [4]): 30%
–	–	COC(=O)[C@H](CCCCN)N1C(=O)CC[C@@H](NC(=O)OC(C)(C)C)C(=O)N[C@H](Cc2ccccc2)C1=O	inhibition (Renin (Homo sapiens) [3]): inactive
–	–	CC(C)C[C@H]1NC(=O)C(Cc2c[nH]c3ccccc23)NC(=O)[C@@H](CCCCN)N(C(=O)[C@@H](N)Cc2ccccc2)C1=O (stereo in doubt)	inhibition (Renin (Homo sapiens) [3]): inactive
–	–	CC(=O)NCSC[C@H]1NC(=O)[C@H](Cc2ccccc2)NC(=O)CN(C)C(=O)[C@@H](CC(C)C)NC(=O)C(Cc2c[nH]c3ccccc23)NC1=O (stereo in doubt)	inhibition (Renin (Homo sapiens) [3]): inactive
–	–	COC(=O)[C@H](CC(C)C)NC(=O)C(Cc1c[nH]c2ccccc12)NC(=O)[C@@H]1CCC(=O)N[C@H](CCCCNC(=O)OCc2ccccc2)C(=O)N[C@@H](Cc2ccccc2)C(=O)N1 (stereo in doubt)	inhibition (Renin (Homo sapiens) [3]): inactive
450	–	COC(=O)C(CCSC)NC(=O)[C@H](CC(C)C)NC(=O)C(Cc1c[nH]c2ccccc12)NC(=O)[C@H](CCCCN)N1C(=O)CC[C@@H](NC(=O)OCc2ccccc2)C(=O)N[C@H](Cc2ccccc2)C1=O (stereo in doubt)	–
–	–	CC(C)(C)OC(=O)N[C@@H]1CCC(=O)N([C@@H](CCCCN)C(N)=O)C(=O)[C@@H](Cc2ccccc2)NC1=O	inhibition (Renin (Homo sapiens) [3]): inactive
–	33	CC(Cc1c[nH]c2ccccc12)NC(=O)[C@H](CCCCN)N1C(=O)CC[C@@H](NC(=O)OC(C)(C)C)C(=O)N[C@H](Cc2ccccc2)C1=O (some centres not stated)	–
130	–	CCC(C)CN[C@@H]1CCC(=O)N([C@@H](CCCCN)C(=O)NC(Cc2c[nH]c3ccccc23)C(=O)NCCC(C)C)C(=O)[C@@H](Cc2ccccc2)NC1=O (stereo in doubt)	–
–	–	COC(=O)[C@@H]1CCCN1C(=O)[C@H](CC(C)C)NC(=O)C(Cc1c[nH]c2ccccc12)NC(=O)[C@H](CCCCN)N1C(=O)CC[C@@H](NC(=O)OCc2ccccc2)C(=O)N[C@H](Cc2ccccc2)C1=O (stereo in doubt)	inhibition (Renin (Homo sapiens) [5]): 76%
290	–	COC(=O)[C@@H](CCSC)NC(=O)[C@H](CC(C)C)NC(=O)C(Cc1c[nH]c2ccccc12)NC(=O)[C@H](CCCCN)N1C(=O)CC[C@@H](NC(=O)OCc2ccccc2)C(=O)N[C@H](Cc2ccccc2)C1=O (stereo in doubt)	–
210	–	CC(C)CCNC(=O)C(Cc1c[nH]c2ccccc12)NC(=O)[C@H](CCCCN)N1C(=O)CC[C@@H](NC(=O)OC(C)(C)C)C(=O)N[C@H](Cc2ccccc2)C1=O (stereo in doubt)	IC50 (Renin (Sus scrofa)): 8500 nM; Ratio (Renin (Homo sapiens) [2]): 40.4
